Laboratory results: the array DNA melting data of Ke et al. (doi:10.1101/2024.01.08.574731)

Columns and labels:
[1] = melting temperature; fluorescence melt of hairpins on a sequencing array, two-state fit, raised by 9.35 °C to match UV melts; conditions: sodium 0.088 M
Procedure, shortened: (§1)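 Two-state fits, bootstrapped, provided melting temperature and folding enthalpy from Cy3 fluorescence normalised to pre-quench Cy3 and to control constructs. Library hairpins with annealed Cy3 and quencher oligos were imaged on a sequenced MiSeq flow cell in 50 mM Na-HEPES pH 8.0, 25 mM NaCl, at 2.5 °C intervals up to 60 °C. Four replicates were combined with inverse-variance weighting. A 9.35 °C upward shift was applied to fitted temperatures to match UV melts.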

[2] = folding enthalpy; higher = less favourable; fluorescence melt of hairpins on a sequencing array, two-state fit; conditions: sodium 0.088 M
Procedure, shortened: as §1

Row | Sequence | Tm [1] [°C] | folding enthalpy [2] [kcal/mol]
1 | GATCCCCGAGGGATC ((((((...)))))) | 62 | -31.8
2 | GGCATGGGAAACCATACC ((.((((....)))).)) | 41 | -26.2
3 | GGCCCTACGAAAGTAGCC (((..(((....)))))) | 31 | -15.3
4 | GTCGCACGAAAGTGGGAC (((.(((....))).))) | 67.4 | -38.5
5 | GAGTCGGAAACGACTC ((((((....)))))) | 65.9 | -37.5
6 | GAGTGCGAAAGCAGCCTC ((((((....)))..))) | 34.5 | -13.2
7 | GTGGAGGGAAACCTCTAC ((.((((....)))).)) | 46.7 | -25.7
8 | CGAACGGAAACGTCGTCG ((((((....)))..))) | 47.1 | -18.3
9 | GCTTCCCGAAAGGGAGC (((.(((....)))))) | 57.1 | -22.3
10 | GCAGGGCGAAAGCGCGGC ((.(.((....)).).)) | 62.9 | -29.2
11 | GATATACGAAAGTAGATC (((.(((....))).))) | 44.1 | -31.1
12 | GTTTAGGAAACTAAAC ((((((....)))))) | 44.7 | -30.6
13 | GACTATGGAAACATGGTC (((.(((....))).))) | 45.4 | -35.5
14 | GCTACCGAAAGGTCAAGC ((((((....)))..))) | 39.1 | -14.9
15 | GTGCTGCGAAAGCACAC (((.(((....)))))) | 55.3 | -19.4
16 | GTGCCGGGAAACCAGCAC ((((.((....)).)))) | 50.1 | -33.9
17 | GGATTCGCGAAAGCGTCC (((..(((....)))))) | 29.5 | -10.7
18 | GTCAGGGGAAACCCCAAC ((..(((....)))..)) | 28.3 | -11.7
19 | GGCATCCGAAAGGAGCC (((.(((....)))))) | 55.6 | -42.6
20 | GTATCACGAAAGTGTTAC (((.(((....))).))) | 42.3 | -25.8
21 | GCGGTGCGAAAGCATGGC ((..(((....)))..)) | 56.1 | -21.8
22 | GGTTTTCGAAAGAATACC (((.(((....))).))) | 42.3 | -30.8
23 | GCGTGGCGAAAGCGAGGC ((.(.((....)).).)) | 51.1 | -16.8

Row | Sequence | Tm [1] [°C] | folding enthalpy [2] [kcal/mol]
24 | CGACGTCGGAAACGATCG (((..(((....)))))) | 37 | -11.2
25 | CGTCCGGAAACGGGTACG ((((((....)))..))) | 42.4 | -25
26 | GAACAGGGAAACCCGTTC ((((.((....)).)))) | 41.8 | -24.4
27 | GCCTCGGGAAACCAAGGC ((((.((....)).)))) | 47.6 | -34.9
28 | GTTTGAGGAAACTCAAAC (((((((....))))))) | 55.8 | -36.8
29 | GATCCCAATGGGATC ((((((...)))))) | 60.6 | -32.5
30 | GCAGTGCGAAAGCGGTGC (((..((....))..))) | 63.9 | -39.5
31 | GCCAGTGCGAAAGCAGGC (((..(((....)))))) | 53.7 | -15.7
32 | GTGCGCGGAAACGTGCAC ((((.((....)).)))) | 67.5 | -35.4
33 | GCTTAGCGAAAGCTTTGC ((..(((....)))..)) | 44.3 | -14.8
34 | AGGAAGAAATTCCT (((((....))))) | 28.9 | -11.9
35 | GTCGTCCGAAAGGATGAC (((.(((....))).))) | 62.1 | -54.4
36 | GGGGTCGAAAGACTCCC ((((((....))).))) | 57 | -30.9
37 | GATCTTAGAAAAGATC ((((((....)))))) | 36.4 | -21.6
38 | GCCGGGCGAAAGCTCTGC ((.(.((....)).).)) | 41.4 | -18.5
39 | GATCCGTGATCGGATC ((((((....)))))) | 58.6 | -32.1
40 | TGCATGAAAATGCA (((((....))))) | 52 | -19.8
41 | GATCATACAGATGATC ((((((....)))))) | 44.4 | -35.8
42 | CCTTTGAAAAAAGG (((((....))))) | 39.7 | -12.2
43 | GCAGACGAAAGTCCATGC ((((((....)))..))) | 35.3 | -16.5
44 | GATCGTCTGCACGATC ((((((....)))))) | 55.3 | -38.3
45 | GATCATGGTATGATC ((((((...)))))) | 48.9 | -36.3
46 | GCCAGTGGAAACACTGAC (.(((((....))))).) | 46.1 | -15.8

Row | Sequence | Tm [1] [°C] | folding enthalpy [2] [kcal/mol]
47 | GATCGTGTTCACGATC ((((((....)))))) | 58.8 | -44.2
48 | GAGTGCGAAAGCACACTC ((((((....)))..))) | 58.6 | -12.6
49 | GAGTCTGGAAACAGACCC (.(((((....))))).) | 38 | -14.2
50 | GAGGGAGGAAACCCCCTC (((((.(....).))))) | 46.3 | -28.5
51 | GCTCGGCGAAAGCTGTGC ((.(.((....)).).)) | 60.2 | -15.4
52 | GCGTTTACACGC ((((....)))) | 54.3 | -23.2
53 | GCCACTGGAAACAATGGC ((((.((....)).)))) | 42.2 | -26.7
54 | GCATGGCGAAAGCACTGC (((..((....))..))) | 46.3 | -20.6
55 | GCATACGAAAGTATTTGC ((((((....)))..))) | 32.9 | -17.1
56 | GCAGGCGAAAGCCCATGC ((((((....)))..))) | 41.4 | -13.2
57 | GCAGACGCGAAAGCGTGC (((..(((....)))))) | 52 | -11.8
58 | GCTGCCGGAAACGGTGGC ((..(((....)))..)) | 55.1 | -40
59 | GCTTACGAAAGTAAGC ((((((....)))))) | 68.9 | -31.8
60 | GAGATGACGAAAGTCCTC (((..(((....)))))) | 30 | -11.7
61 | GGACAACCGAAAGGTTCC (((..(((....)))))) | 29.4 | -10.9
62 | GTGGGCGGAAACGTCCGC (.((.((....)).)).) | 54.3 | -25.4
63 | GATCTCGATTGAGATC ((((((....)))))) | 51.7 | -39.4
64 | GCGATTGAAAAATCGC ((((((....)))))) | 64.8 | -40.7
65 | CGGCAACGGAAACGTCCG (((..(((....)))))) | 39.2 | -13
66 | GATCACCTCGTGATC ((((((...)))))) | 59.3 | -38.2
67 | GATCAAGGATTTGATC ((((((....)))))) | 49.1 | -29.8
68 | GCTAGGGGAAACCCTAAC (.(((((....))))).) | 32.1 | -13.4
69 | GCGTTCGAAAGAAACCGC ((((((....)))..))) | 36.9 | -25.2
